# Tests used:
# [1] = system: K562; assay: Inhibitory concentration required against human chronic myelogenous leukemic K-562 cell line after 5h, using [3H]thymidine incorporation assay; type: functional, cell-based
# Method in brief: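 K-562 cells in log-phase growth seeded at 4×10^4 cells/mL in supplemented RPMI 1640. Purines at 10 to 0.078 µg/mL for 5 h, final DMSO 0.05% (vol/vol). Then a 2 h pulse of 1 µCi/well [3H]-thymidine, filter harvest, and counting of cell-bound radioactivity. IC50 is the concentration giving 50% inhibition of incorporation.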
# [2] = system: K562; assay: Percent inhibition of [3H]-thymidine incorporation was determined in human chronic myelogenous leukemic K-562 cell line at 10 ug/mL after 48 hr; type: functional
# Method in brief: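 Single-concentration screen. K-562 cells in log growth seeded at 2×10^4 cells/mL in supplemented RPMI 1640 and exposed 48 h to purine at 10 µg/mL, final DMSO 0.05%. Followed by a 2 h [3H]-thymidine pulse (1 µCi/well), harvest onto fiberglass filters, and scintillation count. Reported as percent inhibition of incorporation.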
# [3] = system: K562; assay: Inhibitory concentration required against human chronic myelogenous leukemic K-562 cell line after 48h, using [3H]thymidine incorporation assay; type: functional, cell-based
# Method in brief: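 Logarithmically growing K-562 cells seeded at 2×10^4 cells/mL in RPMI 1640 with supplements. Exposed 48 h to purines at 10 to 0.078 µg/mL, final DMSO 0.05% (vol/vol). Pulsed 2 h with 1 µCi/well [3H]-thymidine, harvested onto fiberglass filters, and cell-associated radioactivity counted. IC50 taken as the concentration inhibiting incorporation by 50%.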
Structure (SMILES),IC50 [1],inhibition at 10 µg/mL [2],IC50 [3]
OC[C@H]1OC(n2cnc3c(/C=C/c4ccccc4)ncnc32)[C@H](O)[C@@H]1O (stereo partly drawn),10 mg/L,79%,2 mg/L
Clc1nc(C#Cc2ccccc2)c2ncn(Cc3ccccc3)c2n1,0.8 mg/L,100%,0.12 mg/L
Sc1ncnc2nc[nH]c12 [MERCAPTOPURINE ANHYDROUS],> 10 mg/L,80%,0.6 mg/L
C(=C\c1[nH]cnc2ncnc1-2)/c1ccccc1,–,28%,–
C(=C\c1ncnc2c1ncn2C1CCOCC1)/c1ccsc1,–,58%,–
COc1ccc(/C=C/c2[nH]cnc3ncnc2-3)cc1,–,54%,–
C(#Cc1ncnc2c1ncn2C1CCOCC1)c1ccccc1,3.2 mg/L,100%,0.5 mg/L
C(=C\c1[nH]cnc2ncnc1-2)/c1ccsc1,–,32%,–
CC(C)=CC#Cc1[nH]cnc2ncnc1-2,–,30%,–
C/C(=C\C#Cc1[nH]cnc2ncnc1-2)CO,–,17%,–
C(#Cc1ncnc2c1ncn2Cc1ccccc1)c1ccccc1,6 mg/L,98%,1.3 mg/L
C(=C\c1ncnc2c1ncn2Cc1ccccc1)/c1ccccc1,–,93%,–
C(=C\c1ncnc2c1ncn2C1CCOCC1)/c1ccccc1,–,66%,–
C/C(=C\C=C\c1ncnc2c1ncn2C1CCOCC1)CO,–,27%,–
Clc1nc2c(C#Cc3ccccc3)ncnc2n1C1CCOCC1,7 mg/L,85%,6.1 mg/L
C=Cc1ncnc2ncn(Cc3ccccc3)c12,1.4 mg/L,100%,0.5 mg/L
COC(=O)/C(C)=C/C=C/c1[nH]cnc2ncnc1-2,–,20%,–

Structure (SMILES),IC50 [1],inhibition at 10 µg/mL [2],IC50 [3]
C(=C\c1nc(-c2ccccc2)nc2c1ncn2Cc1ccccc1)/c1ccccc1,–,34%,–
COC(=O)/C(C)=C/C#Cc1[nH]cnc2ncnc1-2,3.2 mg/L,100%,1.6 mg/L
C(=C\c1ncnc2c1ncn2C1CCOCC1)/c1ccco1,–,35%,–
C(=C\c1ncnc2c1ncn2C1CCOCC1)/c1cccs1,–,65%,–
Nc1nc(/C=C/c2ccccc2)c2[nH]cnc2n1,–,2%,–
COc1ccc(/C=C/c2ncnc3c2ncn3C2CCOCC2)cc1,–,58%,–
C(#Cc1nc(-c2ccccc2)nc2c1ncn2Cc1ccccc1)c1ccccc1,2.4 mg/L,100%,1.4 mg/L
Nc1nc(/C=C/c2ccccc2)c2ncn(Cc3ccccc3)c2n1,2 mg/L,91%,1.2 mg/L
OC[C@H]1OC(n2cnc3c(C#Cc4ccccc4)ncnc32)[C@H](O)[C@@H]1O (stereo partly drawn),0.2 mg/L,100%,0.1 mg/L
C=Cc1ncnc2c1ncn2Cc1ccccc1,2.2 mg/L,100%,1.1 mg/L
C/C(=C\C=C\c1[nH]cnc2ncnc1-2)CO,–,6%,–
Nc1nc(F)nc2c1ncn2[C@@H]1O[C@H](CO)[C@@H](O)[C@@H]1O [FLUDARABINE],0.6 mg/L,98%,0.6 mg/L
C(=C\c1[nH]cnc2ncnc1-2)/c1cccs1,–,50%,–
C(=C\c1[nH]cnc2ncnc1-2)/c1ccco1,–,24%,–
C(#Cc1[nH]cnc2ncnc1-2)c1ccccc1,5.9 mg/L,100%,0.7 mg/L
Clc1nc(/C=C/c2ccccc2)c2ncn(Cc3ccccc3)c2n1,6 mg/L,99%,2 mg/L

# From ChEMBL document CHEMBL1136623, “Cytotoxic activity of 6-alkynyl- and 6-alkenylpurines” (Bioorg Med Chem Lett, 2003)
